From ChEMBL document CHEMBL4184291, “Discovery of N-arylpyrroles as agonists of GPR120 for the treatment of type II diabetes” (Bioorg Med Chem Lett, 2018)
One block for each molecule: values may come before it.

How the values were obtained:
[1] = molecular target: T1, Free fatty acid receptor 4 (Homo sapiens, UniProt Q5NUL3); experiment: Agonist activity at recombinant human GPR120 short isoform expressed in HEK293 cells assessed as intracellular calcium flux measured for 300 secs at 1 sec time interval by Fluo-4 NW based FLIPR assay; type: functional, cell-based
T1 sequence (Q5NUL3 whole entry): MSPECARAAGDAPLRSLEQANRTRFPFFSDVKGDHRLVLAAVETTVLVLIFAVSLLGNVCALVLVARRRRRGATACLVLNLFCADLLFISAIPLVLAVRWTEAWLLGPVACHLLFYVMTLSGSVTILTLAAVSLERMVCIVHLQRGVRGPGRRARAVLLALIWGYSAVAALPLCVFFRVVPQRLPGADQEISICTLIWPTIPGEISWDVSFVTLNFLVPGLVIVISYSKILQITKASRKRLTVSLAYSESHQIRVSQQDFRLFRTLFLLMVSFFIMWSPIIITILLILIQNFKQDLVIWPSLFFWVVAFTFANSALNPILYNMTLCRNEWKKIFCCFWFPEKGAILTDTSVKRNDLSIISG
How it was run: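 Human GPR120 calcium-flux assay in HEK-293 cells; values are averages of n > 2 runs, SEM < ±25%.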

[2] = Stability of the compound in air assessed as oxidation; type: physicochemical
Mus musculus [3] = experiment: Antiobesity activity in diet-induced obesity C57Bl6/J mouse model assessed as basal glucose level in plasma at 3 mg/kg qd for 15 days measured on day 15 post 6 hrs fasting (reference value: 187 +/- 24 mg/dL); type: functional
Mus musculus [4] = experiment: Antiobesity activity in diet-induced obesity C57Bl6/J mouse model assessed as final glucose level in plasma at 3 mg/kg qd for 15 days measured on day 15 post 6 hrs fasting (reference value: 184 +/- 30 mg/dL); type: functional
Mus musculus [5] = experiment: Antiobesity activity in diet-induced obesity C57Bl6/J mouse model assessed as change in plasma glucose level at 3 mg/kg qd for 15 days measured on day 15 post 6 hrs fasting; type: functional
Mus musculus [6] = experiment: Antiobesity activity in diet-induced obesity C57Bl6/J mouse model assessed as basal insulin level in plasma at 3 mg/kg qd for 15 days measured on day 15 post 6 hrs fasting (reference value: 16959 +/- 4943 pg/ml); type: functional
Mus musculus [7] = experiment: Antiobesity activity in diet-induced obesity C57Bl6/J mouse model assessed as final insulin level in plasma at 3 mg/kg qd for 15 days measured on day 15 post 6 hrs fasting (reference value: 7304 +/- 2967 pg/ml); type: functional
Mus musculus [8] = experiment: Antiobesity activity in diet-induced obesity C57Bl6/J mouse model assessed as change in plasma insulin level at 3 mg/kg qd for 15 days measured on day 15 post 6 hrs fasting; type: functional
Cytochrome P450 3A4 = Cytochrome P450 3A4 (Homo sapiens, UniProt P08684); experiment: Inhibition of CYP3A4 (unknown origin); type: ADME
Cytochrome P450 2D6 = Cytochrome P450 2D6 (Homo sapiens, UniProt P10635); experiment: Inhibition of CYP2D6 (unknown origin); type: ADME
Cytochrome P450 1A2 = molecular target: T2, Cytochrome P450 1A2 (Homo sapiens, UniProt P05177); experiment: Inhibition of CYP1A2 (unknown origin); type: ADME
T2 sequence (P05177 whole entry): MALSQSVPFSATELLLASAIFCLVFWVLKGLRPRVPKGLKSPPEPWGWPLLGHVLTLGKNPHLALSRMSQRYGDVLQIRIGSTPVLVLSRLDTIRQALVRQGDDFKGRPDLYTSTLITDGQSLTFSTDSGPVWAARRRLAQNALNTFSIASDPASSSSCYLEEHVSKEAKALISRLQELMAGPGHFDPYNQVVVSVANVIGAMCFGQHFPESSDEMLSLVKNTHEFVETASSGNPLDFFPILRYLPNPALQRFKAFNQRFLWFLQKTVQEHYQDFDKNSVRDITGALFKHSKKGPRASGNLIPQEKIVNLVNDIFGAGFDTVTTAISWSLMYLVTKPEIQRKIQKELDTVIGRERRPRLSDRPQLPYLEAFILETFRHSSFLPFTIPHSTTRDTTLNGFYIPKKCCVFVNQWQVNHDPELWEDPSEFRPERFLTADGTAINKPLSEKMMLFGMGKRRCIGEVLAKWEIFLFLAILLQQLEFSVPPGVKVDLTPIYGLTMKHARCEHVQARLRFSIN

Cytochrome P450 2C9 = Cytochrome P450 2C9 (Homo sapiens, UniProt P11712); experiment: Inhibition of CYP2C9 (unknown origin); type: ADME
Cytochrome P450 2C19 = Cytochrome P450 2C19 (Homo sapiens, UniProt P33261); experiment: Inhibition of CYP2C19 (unknown origin); type: ADME
[9] = Half life in human liver microsomes; type: ADME, microsome
[10] = Half life in mouse liver microsomes; type: ADME, microsome
[11] = Half life in rat liver microsomes; type: ADME, microsome
[12] = Protein binding in human plasma; type: ADME, cell-free; conditions: read-out: PPB (converted)
[13] = Protein binding in mouse plasma; type: ADME, cell-free; conditions: read-out: PPB (converted)
[14] = Protein binding in rat plasma; type: ADME, cell-free; conditions: read-out: PPB (converted)

Cytochrome P450 2D6, sequence (P10635 whole entry): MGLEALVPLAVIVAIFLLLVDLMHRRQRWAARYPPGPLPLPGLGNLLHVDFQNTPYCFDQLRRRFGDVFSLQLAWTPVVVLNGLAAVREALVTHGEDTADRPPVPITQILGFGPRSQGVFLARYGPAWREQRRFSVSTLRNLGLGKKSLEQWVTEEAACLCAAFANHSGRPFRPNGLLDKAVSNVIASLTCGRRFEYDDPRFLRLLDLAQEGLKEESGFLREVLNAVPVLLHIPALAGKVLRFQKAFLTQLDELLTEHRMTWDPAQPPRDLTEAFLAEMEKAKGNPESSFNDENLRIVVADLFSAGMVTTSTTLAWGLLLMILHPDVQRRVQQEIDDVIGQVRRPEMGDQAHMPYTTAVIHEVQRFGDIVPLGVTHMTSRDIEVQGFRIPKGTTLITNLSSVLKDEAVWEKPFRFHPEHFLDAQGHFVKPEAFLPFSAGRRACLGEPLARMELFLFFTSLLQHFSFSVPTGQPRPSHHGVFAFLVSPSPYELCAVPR
Cytochrome P450 2C9, sequence (P11712 whole entry): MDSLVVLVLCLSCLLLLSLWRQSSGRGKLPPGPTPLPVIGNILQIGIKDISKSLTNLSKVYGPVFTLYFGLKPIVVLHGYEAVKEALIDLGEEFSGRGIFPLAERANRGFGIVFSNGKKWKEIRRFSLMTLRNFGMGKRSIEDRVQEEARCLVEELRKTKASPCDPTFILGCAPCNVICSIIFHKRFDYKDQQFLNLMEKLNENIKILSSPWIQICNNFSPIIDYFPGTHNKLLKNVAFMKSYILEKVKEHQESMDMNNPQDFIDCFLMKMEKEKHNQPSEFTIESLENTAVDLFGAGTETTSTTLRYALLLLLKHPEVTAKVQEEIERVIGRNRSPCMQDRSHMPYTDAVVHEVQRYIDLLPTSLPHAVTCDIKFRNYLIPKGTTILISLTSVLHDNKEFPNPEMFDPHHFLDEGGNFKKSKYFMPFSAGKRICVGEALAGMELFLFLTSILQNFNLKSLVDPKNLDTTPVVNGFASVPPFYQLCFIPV
Cytochrome P450 3A4, sequence (P08684 whole entry): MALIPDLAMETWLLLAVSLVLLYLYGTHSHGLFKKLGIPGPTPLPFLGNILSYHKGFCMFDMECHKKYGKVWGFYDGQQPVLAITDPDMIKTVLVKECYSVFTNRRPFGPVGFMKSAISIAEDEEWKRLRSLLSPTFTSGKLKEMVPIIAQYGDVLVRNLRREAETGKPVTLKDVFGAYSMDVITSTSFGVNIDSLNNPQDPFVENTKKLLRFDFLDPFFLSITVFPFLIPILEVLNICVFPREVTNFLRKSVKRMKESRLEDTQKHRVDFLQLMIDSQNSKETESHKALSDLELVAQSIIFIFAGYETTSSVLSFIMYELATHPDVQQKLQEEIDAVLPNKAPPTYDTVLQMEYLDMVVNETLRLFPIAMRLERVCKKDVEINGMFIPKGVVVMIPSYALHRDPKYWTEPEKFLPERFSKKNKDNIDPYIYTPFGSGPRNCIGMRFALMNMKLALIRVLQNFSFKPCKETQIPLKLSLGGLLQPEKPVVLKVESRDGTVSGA
Cytochrome P450 2C19, sequence (P33261 whole entry): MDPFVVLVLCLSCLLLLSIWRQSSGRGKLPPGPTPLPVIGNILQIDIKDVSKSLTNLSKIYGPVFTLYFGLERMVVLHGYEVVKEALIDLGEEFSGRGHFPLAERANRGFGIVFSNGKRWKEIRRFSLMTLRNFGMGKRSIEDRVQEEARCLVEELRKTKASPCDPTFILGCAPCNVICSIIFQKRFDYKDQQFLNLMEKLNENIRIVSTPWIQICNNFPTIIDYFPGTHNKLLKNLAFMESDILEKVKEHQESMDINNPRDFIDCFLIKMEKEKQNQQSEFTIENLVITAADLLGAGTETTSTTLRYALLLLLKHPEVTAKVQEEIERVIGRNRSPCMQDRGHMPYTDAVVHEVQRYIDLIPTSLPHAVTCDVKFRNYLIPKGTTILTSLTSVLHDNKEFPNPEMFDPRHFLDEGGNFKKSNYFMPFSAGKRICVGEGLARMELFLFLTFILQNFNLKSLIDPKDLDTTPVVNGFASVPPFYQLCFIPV

EC50 [1]: 184 nM
SMILES: COc1ccc(-n2ccc(C(F)(F)F)c2COc2c(F)cc(CCC(=O)O)cc2F)cc1

Stability [2]: Stable
SMILES: Cc1c(CCC(=O)O)ccc(OCc2c(C(F)(F)F)ccn2-c2ccc(Cl)cc2)c1C

SMILES: CN(CCOc1ccc(CC2SC(=O)NC2=O)cc1)c1ccccn1 (centres undefined) [ROSIGLITAZONE]
Activity (Mus musculus [3]): 188 mg/dL
Activity (Mus musculus [4]): 148 mg/dL
Activity (Mus musculus [5]): -36.6 mg/dL
Activity (Mus musculus [6]): 15956 pg/mL
Activity (Mus musculus [7]): 1348 pg/mL
Activity (Mus musculus [8]): -5970 pg/mL

INH (Cytochrome P450 3A4): > 10 µM
INH (Cytochrome P450 2D6): > 10 µM
INH (Cytochrome P450 1A2): > 10 µM
INH (Cytochrome P450 2C9): 7 µM
INH (Cytochrome P450 2C19): 9 µM
half-life [9]: 15 min
half-life [10]: 7 min
half-life [11]: < 4 min
fraction unbound [12]: 0.0002
fraction unbound [13]: 0.0014
fraction unbound [14]: 0.0008
SMILES: CCc1ccc(-n2ccc(C(F)(F)F)c2COc2ccc(CCC(=O)O)c(F)c2F)cc1

INH (Cytochrome P450 3A4): > 10 µM
INH (Cytochrome P450 2D6): > 10 µM
INH (Cytochrome P450 1A2): > 10 µM
INH (Cytochrome P450 2C9): 4.2 µM
INH (Cytochrome P450 2C19): > 10 µM
half-life [9]: 7 min
half-life [10]: 85 min
half-life [11]: < 4 min
fraction unbound [12]: 0.0008
fraction unbound [13]: 0.0041
fraction unbound [14]: 0.0015
SMILES: Cc1ccc(-n2ccc(C(F)(F)F)c2COc2c(F)cc(CCC(=O)O)cc2F)cc1

Stability [2]: Unstable
SMILES: Cc1c(CCC(=O)O)ccc(OCc2cccn2-c2ccc(Br)cc2)c1C

EC50 [1]: > 5000 nM
SMILES: COC(=O)CCc1cc(F)c(OCc2c(C(F)(F)F)ccn2-c2ccc(Cl)cc2)c(F)c1

Stability [2]: Stable
SMILES: O=C(O)CCc1ccc(OCc2c(C(F)(F)F)ccn2-c2ccc(Cl)cc2)c(F)c1F

EC50 [1]: 100 to 101 nM
SMILES: O=C(O)CCc1cc(F)c(OCc2c(C(F)(F)F)ccn2-c2ccccc2)c(F)c1
